Measurements as given in ChEMBL document CHEMBL1127055, “Pyrrolo[1,2-a]benzimidazole-based aziridinyl quinones. A new class of DNA cleaving agent exhibiting G and A base specificity” (1993).

Columns and labels:
Format in all cases: functional, Homo sapiens
HOP-18 = assay: Tested for cytotoxic activity against non-small cell lung cancer HOP-18 cell line
Method in brief: (§1)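 Screened in a panel of 60 human cancer cell lines. The read-out was LC50, the concentration needed for 50% cell kill. Values were reported as log LC50 in a mean graph and plotted against the log of the panel mean LC50.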

XF498 = assay: Tested for cytotoxic activity against CNS cancer XF498 cell line; method in brief: as §1
TK-10 = assay: Tested for cytotoxic activity against renal cancer TK-10 cell line; method in brief: as §1
NCI-H226 = assay: Tested for cytotoxic activity against non-small cell lung cancer NCI-H226 cell line; method in brief: as §1
CCRF-CEM = assay: Tested for cytotoxic activity against leukemia CCRF-CEM cell line; method in brief: as §1
SK-MEL-2 = assay: Tested for cytotoxic activity against melanoma SK-MEL-2 cell line; method in brief: as §1
NCI-H522 = assay: Tested for cytotoxic activity against non-small cell lung cancer NCI-H522 cell line; method in brief: as §1
UACC-257 = assay: Tested for cytotoxic activity against melanoma UACC-257 cell line; method in brief: as §1
LXFL 529 = assay: Tested for cytotoxic activity against non-small cell lung cancer LXFL-529L cell line; method in brief: as §1
HT-29 = assay: Tested for cytotoxic activity against colon cancer HT-29 cell line; method in brief: as §1
786-0 = assay: Tested for cytotoxic activity against renal cancer 786-0 cell line; method in brief: as §1
A549 = assay: Tested for cytotoxic activity against non-small cell lung cancer A549/ATCC cell line; method in brief: as §1
NCI-H23 = assay: Tested for cytotoxic activity against non-small cell lung cancer NCI-H23 cell line; method in brief: as §1
SNB-78 = assay: Tested for cytotoxic activity against CNS cancer SNB-78 cell line; method in brief: as §1
OVCAR-5 = assay: Tested for cytotoxic activity against ovarian cancer OVCAR-5 cell line; method in brief: as §1
SK-MEL-28 = assay: Tested for cytotoxic activity against melanoma SK-MEL-28; method in brief: as §1
OVCAR-3 = assay: Tested for cytotoxic activity against ovarian cancer OVCAR -3 cell line; method in brief: as §1
SN12C = assay: Tested for cytotoxic activity against renal cancer SN12C cell line; method in brief: as §1
SW-620 = assay: Tested for cytotoxic activity against colon cancer SW-620 cell line; method in brief: as §1
Malme-3M = assay: Tested for cytotoxic activity against melanoma MALME-3M cell line; method in brief: as §1
SK-MEL-5 = assay: Tested for cytotoxic activity against melanoma SK-MEL-5 cell line; method in brief: as §1
KM-20L2 = assay: Tested for cytotoxic activity against colon cancer KM20L2 cell line; method in brief: as §1
CAKI-1 = assay: Tested for cytotoxic activity against renal cancer CAKI-1 cell line; method in brief: as §1
SNB-75 = assay: Tested for cytotoxic activity against CNS cancer SNB-75 cell line; method in brief: as §1
SF-295 = assay: Tested for cytotoxic activity against CNS cancer SF-295 cell line; method in brief: as §1
HOP-62 = assay: Tested for cytotoxic activity against non-small cell lung cancer HOP-62 cell line; method in brief: as §1
M19-MEL = assay: Tested for cytotoxic activity against melanoma M19-MEL cell line; method in brief: as §1
EKVX = assay: Tested for cytotoxic activity against non-small cell lung cancer […] cell line; method in brief: as §1
DMS-114 = assay: Tested for cytotoxic activity against small cell lung cancer DMS114 cell line; method in brief: as §1
UACC-62 = assay: Tested for cytotoxic activity against melanoma UACC-62 cell line; method in brief: as §1
U-251 = assay: Tested for cytotoxic activity against CNS cancer U251 cell line; method in brief: as §1
RXF 393 = assay: Tested for cytotoxic activity against renal cancer RXF-393 cell line; method in brief: as §1
OVCAR-4 = assay: Tested for cytotoxic activity against ovarian cancer OVCAR-4 cell line; method in brief: as §1
DLD-1 = assay: Tested for cytotoxic activity against colon cancer DLD-1 cell line; method in brief: as §1
SF-539 = assay: Tested for cytotoxic activity against CNS cancer […] cell line; method in brief: as §1
OVCAR-8 = assay: Tested for cytotoxic activity against ovarian cancer OVCAR-8 cell line; method in brief: as §1
M14 = assay: Tested for cytotoxic activity against melanoma M14 cell line; method in brief: as §1
SNB-19 = assay: Tested for cytotoxic activity against CNS cancer SNB-19 cell line; method in brief: as §1
MOLT-4 = assay: Tested for cytotoxic activity against leukemia MOLT-4 cell line; method in brief: as §1
SF-268 = assay: Tested for cytotoxic activity against CNS cancer […] cell line; method in brief: as §1
ACHN = assay: Tested for cytotoxic activity against renal cancer ACHN cell line; method in brief: as §1
IGROV-1 = assay: Tested for cytotoxic activity against ovarian cancer IGROVI cell line; method in brief: as §1
KM12 = assay: Tested for cytotoxic activity against colon cancer KM-12 cell line; method in brief: as §1
K562 = assay: Tested for cytotoxic activity against leukemia K-562 cell line; method in brief: as §1
SK-OV-3 = assay: Tested for cytotoxic activity against ovarian cancer SK-OV-3 cell line; method in brief: as §1
HOP-92 = assay: Tested for cytotoxic activity against non-small cell lung cancer HOP92 cell line; method in brief: as §1
UO-31 = assay: Tested for cytotoxic activity against renal cancer UO-31 cell line; method in brief: as §1
LOX IMVI = assay: Tested for cytotoxic activity against melanoma […] cell line; method in brief: as §1
COLO 205 = assay: Tested for cytotoxic activity against colon cancer COLO 205 cell line; method in brief: as §1
NCI-H322M = assay: Tested for cytotoxic activity against non-small cell lung cancer NCI-H322M cell line; method in brief: as §1

CC(=O)OC1CCn2c1nc1c2C(=O)C(C)=C(N2CC2)C1=O (stereo not given)
LC50 (HOP-18): 6.64
LC50 (XF498): 7.09
LC50 (TK-10): 6.06
LC50 (NCI-H226): 7.09
LC50 (CCRF-CEM): >4
LC50 (SK-MEL-2): 7.61
LC50 (NCI-H522): <8
LC50 (UACC-257): 6.71
LC50 (LXFL 529): 7.33
LC50 (HT-29): 6.03
LC50 (786-0): 7.36
LC50 (A549): 5.44
LC50 (NCI-H23): <8
LC50 (SNB-78): 5.39
LC50 (OVCAR-5): 6.53
LC50 (SK-MEL-28): 7.59
LC50 (OVCAR-3): 6.34
LC50 (SN12C): 7.12
LC50 (SW-620): 6.22
LC50 (Malme-3M): 7.26
LC50 (SK-MEL-5): <8
LC50 (KM-20L2): 6.64
LC50 (CAKI-1): 5.53
LC50 (SNB-75): 7.56
LC50 (SF-295): 6.47
LC50 (HOP-62): <8
LC50 (M19-MEL): 5.12
LC50 (EKVX): 6.55
LC50 (DMS-114): >4
LC50 (UACC-62): <8
LC50 (U-251): 6.53
LC50 (RXF 393): <8
LC50 (OVCAR-4): 7.19
LC50 (DLD-1): 7.66
LC50 (SF-539): 7.89
LC50 (OVCAR-8): 7.09
LC50 (M14): <8
LC50 (SNB-19): 6.54
LC50 (MOLT-4): >4
LC50 (SF-268): 5.67
LC50 (ACHN): 6.53
LC50 (IGROV-1): 5.85
LC50 (KM12): 7.02
LC50 (K562): >4
LC50 (SK-OV-3): 6.36
LC50 (HOP-92): 5.14
LC50 (UO-31): <8
LC50 (LOX IMVI): <8
LC50 (COLO 205): 4.82
LC50 (NCI-H322M): 6.63
